We go through twelve compounds from ChEMBL document CHEMBL1129597, “2-[2'-(Dimethylamino)ethyl]-1,2-dihydro- 3H-dibenz[de,h]isoquinoline-1,3-diones with substituents at positions 4, 8, 9, 10, and 11. Synthesis, antitumor activity, and quantitative structure-activity relationships” (J Med Chem, 1996).

The subject of one series is A549. The series can be described thus: Activity against A549 cancer cell line. The class given is functional, cell-based. The settings on record: Homo sapiens.
Series [1] concerns L1210. Kind of series: Compound was tested for antitumor activity against l. Sensitive leukemia cell lines (L1210). The class given is functional, cell-based. The following applies: Mus musculus. In a few lines: (§1)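 Murine L1210 leukemia cells, sensitive or MDR subline, in culture. Continuous drug exposure during MTT assay. Five concentrations per analogue, six determinations per concentration. The IC50 was derived.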

The test system of series [2] is L1210. Kind of series: Antitumor activity against murine leukemia L1210 cell line. It counts as functional, cell-based. The settings on record: Mus musculus. Summed up:
as §1

In series [3] the test system is MCF7. The series can be described thus: Antitumor activity against human mammary carcinoma mitoxantrone-resistant […] breast cell line. It counts as functional, cell-based.
Series [4] deals with MCF7. The series can be described thus: Antitumor activity against human mammary carcinoma doxorubicin-resistant […] breast cell line. It counts as functional, cell-based.
Series [5] relates to MCF7. The series can be described thus: Antitumor activity against human mammary carcinoma sensitive […] breast cell line. The class given is functional, cell-based.
In series [6] the test system is OVCAR-3. The series can be described thus: Antitumor activity against human ovarian OVCAR-3 cell lines. It counts as functional, cell-based. Summed up:
(§2)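 Cultured human tumor cells (melanoma UACC375, ovarian OVCAR3) under continuous drug exposure. Growth was read by sulforhodamine or MTT assay. Five concentrations per analogue, six determinations per concentration. IC50 values were derived from these.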

The species entered for another series is Rattus norvegicus. Kind of series: Cardiotoxicity measured by the ATP/protein ratio compared with untreated controls using neonatal rat heart myocyte assay. It counts as functional. In a few lines: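 Neonatal rat heart myocytes exposed to drug for 1 h. The ATP/protein ratio was measured versus untreated control myocytes. IC50 is the concentration reducing this ratio to 50% of control.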

In series [7] the test system is WiDr. The series can be described thus: Activity against human colon carcinoma sensitive WiDr cell line. The class given is functional, cell-based.
The test system of series [8] is WiDr. Kind of series: Activity against human colon carcinoma multi drug resistant (MDR)-WiDr cell line. It counts as functional, cell-based.
The next series concerns UACC-375. The series can be described thus: Antitumor activity against human melanoma UACC375 cell line. It counts as functional, cell-based. Summed up:
as §2

Series [9] can be described thus: (§3) The quotient of the IC50 in the myocytes divided by the mean IC50 in the three cell lines. It counts as functional. Summed up:
(§4)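 Calculated index: the myocyte IC50 divided by the mean IC50 across three tumor lines (sensitive L1210, melanoma UACC375, ovarian OVCAR3).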

Series [10] relates to L1210. The series can be described thus: Compound was tested for antitumor activity against Murine leukemia cell line (L1210). The class given is functional, cell-based. The following applies: Mus musculus. In a few lines: as §1
The test system of series [11] is L1210. The series can be described thus: Antitumor activity against sensitive L1210 murine leukemia cell lines. The class given is functional, cell-based. The settings on record: Mus musculus. Summed up: as §1
The test system of series [12] is OVCAR-3. Kind of series: Compound was tested for antitumor activity against. Human ovarian (OVCAR-3) cell lines. The class given is functional, cell-based.
For series [13], the system named is WiDr. The series can be described thus: Compound was tested for antitumor activity against The compound tested for activity against Human colon carcinoma, Multi Drug resistant(MDR) WiDr - cell line. It counts as functional, cell-based.
Series [14] relates to MCF7. Kind of series: Compound was tested for antitumor activity against Human mammary carcinoma Doxorubicin resistant […] breast cell line. It counts as functional, cell-based.
For the next series, the system named is WiDr (Homo sapiens). Kind of series: Compound was tested for antitumor activity against The compound tested for activity against Human colon carcinoma sensitive WiDr cell line.
Series [15] has as its system WiDr. Kind of series: Compound was tested for antitumor activity against The compound tested for activity against Human colon carcinoma sensitive WiDr cell line. The class given is functional, cell-based.
Series [16] can be described thus: (§5) Percent increase in life span when given at a dose in P388 leukemia cells of mice. It counts as functional. Summed up:
(§6)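 P388 leukemia in mice, standard NCI protocol: 10^6 leukemia cells given ip; compound given ip in equal doses on days 1, 5 and 9. Highest dose used was 10% below the LD10 for acute toxicity in that mouse species. %ILS = 100 × (treated life span − control life span)/control life span, reported at the highest nontoxic dose.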

Series [17] is described as follows: as §3. It counts as ADME, cell-based. The settings on record: myocytes versus three cell lines; read-out: Toxicity ratio. Summed up: as §4
Series [18] relates to MCF7. The series can be described thus: Compound was tested for antitumor activity against Human mammary carcinoma sensitive cell line ([…] breast). The class given is functional, cell-based.
Series [19] has as its system WiDr. The series can be described thus: The compound tested for activity againstHuman colon carcinoma sensitive WiDr cell line. The class given is functional, cell-based. The settings on record: Homo sapiens.
Series [20] has as its system MCF7. Kind of series: Compound was tested for antitumor activityHuman mammary carcinoma Doxorubicin resistant […] breast cell line. The class given is functional, cell-based. The settings on record: Homo sapiens.
For series [21], the species on record is Mus musculus. The description is as §5. It counts as functional. In a few lines:
as §6

The species entered for series [22] is Mus musculus. Kind of series: Percent increase in life span when given at a dose in P388 leukemia cells of mice (Positive control for compound 44). It counts as functional. Summed up:
as §6

The species named for series [23] is Mus musculus. Kind of series: Percent increase in life span when given at a dose in P388 leukemia cells of mice (Positive control for compounds 15,34 and amonafide). It counts as functional. Summed up:
as §6

Bounds are passed on as bounds.

`CN(C)CCN1C(=O)c2cccc3cc4cc(O)ccc4c(c23)C1=O`: the IC50 (as a rule, the concentration that gives 50% inhibition) turned out to be 7.1 nM in the series on A549; 5.4 nM in the series with L1210 [1]; 6.7 nM in the series on L1210 [2]; 17 nM with MCF7 [3]; 20 nM with MCF7 [4]; 13 nM with MCF7 [5]. The IC50 with OVCAR-3 [6] was found to be 22 nM; in the series filed under Rattus norvegicus, 404 nM; in the series with WiDr [7] it was 17 nM; with WiDr [8], 20 nM; in the series with UACC-375, 4 nM. The Toxicity ratio in series [9] is 40.4.

As for `CN(C)CCN1C(=O)c2c(Cl)ccc3cc4ccccc4c(c23)C1=O`, the IC50 in the series on A549 worked out at 12 nM; in the series on L1210 [10], 15 nM; with L1210 [11] it was 10 nM; with MCF7 [3], 60 nM; with MCF7 [5] it was 50 nM; in the series with OVCAR-3 [12], 180 nM. Moreover, the IC50 in the series filed under Rattus norvegicus is 900 nM; with WiDr [13], 190 nM; in the series on UACC-375, 332 nM; in the series with MCF7 [14], 85 nM; in the series with WiDr (Homo sapiens), 90 nM. Moreover, in [9], the Toxicity ratio was 5.2.

For the compound `CCOc1ccc2cc3cccc4c3c(c2c1)C(=O)N(CCN(C)C)C4=O`, the IC50 with A549 was 61 nM; in the series on L1210 [11], 25 nM; in the series with L1210 [2], 50 nM; in the series on MCF7 [3], 15 nM; with MCF7 [4], 100 nM; with MCF7 [5], 32 nM. Moreover, the IC50 came to 77 nM in the series with OVCAR-3 [6]; 11300 nM in the series filed under Rattus norvegicus; 100 nM with WiDr [15]; 120 nM in the series on WiDr [8]; 77 nM with UACC-375. Moreover, the Toxicity ratio in [9] was determined as 188.

Consider `CC(=O)Nc1cccc2c3c4c(cccc4cc12)C(=O)N(CCN(C)C)C3=O`, for which, in series [16], the ILS (as a rule, the gain in survival time of treated over control animals, in per cent) is reported as 109%.

With `CN(C)CCN1C(=O)c2cccc3cc4c(Cl)cccc4c(c23)C1=O`, the IC50 in the series on A549 was 22 nM; with L1210 [2], 18 nM; in the series with MCF7 [3] it was 19 nM; with MCF7 [4], 80 nM; with MCF7 [5] it was 60 nM; in the series with OVCAR-3 [6], 39 nM. For the same compound, the IC50 is 1030 nM in the series filed under Rattus norvegicus, 20 nM in the series with WiDr [7], 110 nM in the series with WiDr [8] and 77 nM in the series on UACC-375. Further, the selectivity ratio in series [17] was determined as 22.8.

Consider `Cc1ccc2cc3ccccc3c3c2c1C(=O)N(CCN(C)C)C3=O`, for which the IC50 in the series with A549 was found to be 34 nM; with L1210 [10], 68 nM; with L1210 [11] it was 54 nM; in the series with MCF7 [3], 140 nM; with MCF7 [18], 390 nM; with OVCAR-3 [6], 122 nM. For the same compound, the IC50 amounted to 1360 nM in the series filed under Rattus norvegicus; 120 nM in the series on WiDr [8]; 60 nM in the series with WiDr [19]; 176 nM in the series on UACC-375; 330 nM with MCF7 [14]. In series [9], the Toxicity ratio amounted to 12.

Consider `CN(C)CCN1C(=O)c2cccc3cc4ccc(NC(=O)C(C)(C)C)cc4c(c23)C1=O`, for which, in series [16], the ILS is 105%.

Consider `CN(C)CCN1C(=O)c2c(O)ccc3cc4ccccc4c(c23)C1=O`, for which the IC50 in the series on A549 is 820 nM; in the series with L1210 [10] it was 14800 nM; in the series with L1210 [11], 6740 nM; in the series with MCF7 [3], 1500 nM; with MCF7 [5], 1200 nM; with MCF7 [20] it was 2800 nM. The IC50 in the series with OVCAR-3 [6] is 5500 nM; in the series filed under Rattus norvegicus, greater than 135000 nM; in the series with WiDr [7] it was 2220 nM; in the series on WiDr [8], 4700 nM; in the series on UACC-375, 7550 nM. The Toxicity ratio in series [9] is greater than 20.

For the compound `CN(C)CCN1C(=O)c2cccc3cc(N)cc(c23)C1=O` [AMONAFIDE], the IC50 in the series with A549 stood at 1100 nM; in the series with MCF7 [3], 1200 nM; in the series with MCF7 [4] it was 1800 nM; with MCF7 [5] it was 1100 nM; in the series filed under Rattus norvegicus, 48400 nM; in the series with WiDr [7] it was 1100 nM. Moreover, the IC50 in the series on WiDr [8] stood at 2200 nM. For the same compound, the increase in life span (ILS) in the series filed under Mus musculus [21] was determined as 88%. Moreover, the Toxicity ratio in series [9] is 30.

With `CN(C)CCN1C(=O)c2cccc3cc4ccccc4c(c23)C1=O` [AZONAFIDE], the half-inhibitory concentration (IC50) in the series listed under Rattus norvegicus amounted to 1980 nM. Also, the ILS in the series filed under Mus musculus [21] is 79%. Besides, the Toxicity ratio in series [9] was found to be 44.

As for `COc1cccc2c1C(=O)c1c(O)c3c(c(O)c1C2=O)C[C@@](O)(C(=O)CO)C[C@@H]3O[C@H]1C[C@H](N)[C@H](O)[C@H](C)O1` [DOXORUBICIN], the ILS is recorded as 72% in the series listed under Mus musculus [22] and 113% in the series filed under Mus musculus [23]. Moreover, the IC50 in the series listed under Rattus norvegicus came to 10200 nM.

For the compound `O=C1c2c(O)ccc(O)c2C(=O)c2c(NCCNCCO)ccc(NCCNCCO)c21` [MITOXANTRONE], the IC50 in the series listed under Rattus norvegicus came out at 7740 nM. For the same compound, in the series filed under Mus musculus [21], the ILS came out at 200%. The Toxicity ratio in [9] is 368.
